Results from ChEMBL document CHEMBL5715938, “The protein kinase Cbeta-selective inhibitor, Enzastaurin (LY317615.HCl), suppresses signaling through the AKT pathway, induces apoptosis, and suppresses growth of human colon cancer and glioblastoma xenografts” (Cancer Res, 2005).
The source made the active and inactive calls. The rule behind the calls is not given here.

Biological target: Glycogen synthase kinase-3 beta (Homo sapiens) (UniProt P49841)
Assay: Inhibition of GSK3beta phosphorylation at serine 9 residue in human HCT-116 cells at 1 micromol/L by Western blotting analysis
Type: cell-based
Conditions: dose 1.0 µmol/L, time <= 4.0 hrs
Summary of the method: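 Cultured tumor cells treated with 1 μmol/L drug; lysates in cell extraction buffer with protease inhibitors, western blotted with phospho-specific antibodies (pGSK3β Ser9, pAKT Thr308, phospho-ERK) alongside total GSK3β/AKT.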

Chain of Glycogen synthase kinase-3 beta (Homo sapiens) (P49841 whole entry, looked up): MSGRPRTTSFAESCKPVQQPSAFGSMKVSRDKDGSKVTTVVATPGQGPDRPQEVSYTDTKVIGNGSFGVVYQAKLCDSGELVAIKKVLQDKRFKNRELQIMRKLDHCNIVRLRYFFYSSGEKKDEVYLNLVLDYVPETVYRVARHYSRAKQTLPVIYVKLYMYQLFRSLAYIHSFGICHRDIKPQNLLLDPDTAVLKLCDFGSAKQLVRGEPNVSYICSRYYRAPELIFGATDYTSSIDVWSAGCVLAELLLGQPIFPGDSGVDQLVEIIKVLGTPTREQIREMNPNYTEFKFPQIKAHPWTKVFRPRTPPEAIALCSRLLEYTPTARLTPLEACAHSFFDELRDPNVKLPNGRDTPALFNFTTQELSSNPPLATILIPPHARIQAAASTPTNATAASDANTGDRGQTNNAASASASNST

- inhibition: Active
SMILES: CO[C@@H]1[C@H](N(C)C(=O)c2ccccc2)C[C@H]2O[C@]1(C)n1c3ccccc3c3c4c(c5c6ccccc6n2c5c31)C(=O)NC4
